What was measured:
[1] = Oral bioavailability in Sprague-Dawley rat at 5 mg/kg; assay type: ADME, organism-based; details: in vivo
In short: (§1)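 Overnight-fasted Sprague-Dawley rats (n = 3) received a single 5 mg/kg iv or oral dose in DMSO/PEG400 (1:9, v/v). Mean concentrations were fitted multiexponentially. AUC₀₋ₜ was calculated by linear trapezoidal rule and extrapolated to infinity using Cₜ divided by the terminal rate constant.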

[2] = Clearance in Sprague-Dawley rat at 5 mg/kg, iv; assay type: ADME, organism-based; parameters: dose 5 mg/kg, route intravenous; details: in vivo; in short: as §1
[3] = Half life in Sprague-Dawley rat at 5 mg/kg, iv; assay type: ADME, organism-based; parameters: dose 5 mg/kg, route intravenous; details: in vivo; in short: as §1
Hepatitis C virus [4] = assay: Antiviral activity against HCV1a H77 assessed as inhibition of viral replication by cell-based replicon assay; assay type: functional, organism-based, Hepacivirus hominis; details: genotype 1a H77
In short: (§2)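 Stable luciferase-reporter subgenomic replicon Huh-7 lines (1a H77; 1b Con1) were seeded at 5000 cells/well in DMEM with 5% FBS. The next day an eight-point half-log dilution series was added from DMSO stocks. After 3 days the cells were lysed, luciferin was added and luminescence was read. EC₅₀ came from percent inhibition of replication at each concentration.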

[5] = Inhibition of HCV1a H77 NS5B assessed as [3H]UTP incorporation into RNA by scintillation counting; parameters: species or system Hepatitis C virus (isolate H77)
In short: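 Two-fold serial inhibitor dilutions were preincubated for 15 min at room temperature with NS5B (genotype 1a H77 or genotype 1b BK, 20-50 nM) in 20 mM Tris-Cl pH 7.4, 2 mM MnCl₂, 1 mM DTT, 1 mM EDTA and 60-125 µM GTP. Reactions were started with 20 µM CTP, 20 µM ATP, 1 µM ³H-UTP, 5 nM template RNA and RNase inhibitor, then run 2-4 h at room temperature.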

[6] = AUC (0 to infinity) in Sprague-Dawley rat at 5 mg/kg, po; assay type: ADME, organism-based; parameters: time infinity, dose 5 mg/kg, route oral; details: plasma; in short: as §1
[7] = Cmax in Sprague-Dawley rat at 5 mg/kg, po; assay type: ADME, organism-based; parameters: dose 5 mg/kg, route oral; details: in vivo; in short: as §1
[8] = Drug level in Sprague-Dawley rat liver at 5 mg/kg, po after 12 hrs; assay type: ADME, organism-based; parameters: dose 5 mg/kg, route oral; details: read-out: Drug uptake
In short: (§3)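 Sprague-Dawley rats were given 5 mg/kg orally in DMSO/PEG400 (1:9, v/v). Separate animals were sampled for liver and plasma at 1, 6 and 12 h. Drug in liver (µg/g) and in plasma was measured by LC-MS, and liver/plasma ratios were taken at each time.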

[9] = Ratio of drug level in liver to plasma of Sprague-Dawley rat at 5 mg/kg, po after 1 hr; assay type: ADME, organism-based; parameters: dose 5 mg/kg, route oral; details: liver and plasma; in short: as §3
Hepatitis C virus [10] = assay: Antiviral activity against HCV1b Con1 infected in human Huh7 cells assessed as inhibition viral subgenomic replication […]; assay type: functional, organism-based, Hepacivirus hominis; details: isolate Con1, Huh-7
[11] = Drug level in Sprague-Dawley rat liver at 5 mg/kg, po after 1 hr; assay type: ADME, organism-based; parameters: dose 5 mg/kg, route oral; details: read-out: Drug uptake; in short: as §3
[12] = Drug level in Sprague-Dawley rat liver at 5 mg/kg, po after 6 hrs; assay type: ADME, organism-based; parameters: dose 5 mg/kg, route oral; details: read-out: Drug uptake; in short: as §3
[13] = Ratio of drug level in liver to plasma of Sprague-Dawley rat at 5 mg/kg, po after 6 hrs; assay type: ADME, organism-based; parameters: dose 5 mg/kg, route oral; details: liver and plasma; in short: as §3
Hepatitis C virus [14] = assay: Antiviral activity against HCV1a H77 infected in human Huh7 cells assessed as inhibition viral subgenomic replication; assay type: functional, organism-based, Hepacivirus hominis; details: genotype 1a H77, Huh-7; in short: as §2
Genome polyprotein = Genome polyprotein (Hepatitis C virus genotype 1b (isolate Con1) (HCV), UniProt Q9WMX2); assay: Inhibition of HCV1b Con1 NS5B assessed as [3H]UTP incorporation into RNA by scintillation counting
Genome polyprotein, sequence (Q9WMX2 2420-3010 limits assumed): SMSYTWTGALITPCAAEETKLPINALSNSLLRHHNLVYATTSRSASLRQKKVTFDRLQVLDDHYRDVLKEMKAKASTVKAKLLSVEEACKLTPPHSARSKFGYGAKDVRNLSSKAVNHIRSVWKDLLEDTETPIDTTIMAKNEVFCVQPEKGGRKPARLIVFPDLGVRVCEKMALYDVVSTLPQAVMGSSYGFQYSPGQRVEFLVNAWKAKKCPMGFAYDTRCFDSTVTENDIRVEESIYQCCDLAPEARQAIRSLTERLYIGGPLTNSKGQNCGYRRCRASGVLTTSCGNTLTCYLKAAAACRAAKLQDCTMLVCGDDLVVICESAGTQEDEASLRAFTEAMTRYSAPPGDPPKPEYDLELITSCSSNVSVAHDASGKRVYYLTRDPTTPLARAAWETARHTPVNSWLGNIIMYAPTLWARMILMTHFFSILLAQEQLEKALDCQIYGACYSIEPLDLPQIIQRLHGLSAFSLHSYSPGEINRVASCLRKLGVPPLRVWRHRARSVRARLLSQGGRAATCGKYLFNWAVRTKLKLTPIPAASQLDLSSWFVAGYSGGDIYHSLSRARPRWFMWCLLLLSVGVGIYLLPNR

[15] = Ratio of drug level in liver to plasma of Sprague-Dawley rat at 5 mg/kg, po after 12 hrs; assay type: ADME, organism-based; parameters: dose 5 mg/kg, route oral; details: liver and plasma; in short: as §3
Hepatitis C virus [16] = assay: Antiviral activity against HCV1b Con1 infected in human Huh7 cells assessed as inhibition viral subgenomic replication; assay type: functional, organism-based, Hepacivirus hominis; details: isolate Con1, Huh-7; in short: as §2

Row | SMILES | bioavailability [1] | clearance [2] | half-life [3] | EC50 (Hepatitis C virus [4]) | IC50 [5] | further results
1 | CC(C)(C)CCC1(NCc2ccccc2N)C(=O)C(C2=NS(=O)(=O)c3cc(NS(C)(=O)=O)ccc3N2)=C(O)c2ccccc21 (stereo not given) | 8.9% | 20 mL/min/kg | 2.2 h | 8 nM | 17 nM | AUC(0-inf) [6]: 410 ng·h/mL; Cmax [7]: 80 ng/mL
2 | Cc1cccc(C)c1CN[C@]1(CCC(C)(C)C)C(=O)C(C2=NS(=O)(=O)c3cc(NS(C)(=O)=O)ccc3N2)=C(O)c2ccccc21 | 55.9% | 11.7 mL/min/kg | 3.1 h |  | 16 nM | concentration at 12 h [8]: 2110 ng/g; Kp at 1 h [9]: 12; EC50 (Hepatitis C virus [10]): 270 nM; concentration at 1 h [11]: 5860 ng/g; concentration at 6 h [12]: 4360 ng/g; Kp at 6 h [13]: 15; EC50 (Hepatitis C virus [14]): 10 nM; IC50 (Genome polyprotein): 19 nM; Kp at 12 h [15]: 11; EC50 (Hepatitis C virus [16]): 6 nM; AUC(0-inf) [6]: 4210 ng·h/mL; Cmax [7]: 620 ng/mL
3 | COc1ccc(CNC2(CCC(C)(C)C)C(=O)C(C3=NS(=O)(=O)c4cc(NS(C)(=O)=O)ccc4N3)=C(O)c3ccccc32)cc1 (stereo not given) |  |  |  | 13 nM | 13 nM | 
4 | Cc1cccc(C)c1CNC1(CCC(C)(C)C)C(=O)C(C2=NS(=O)(=O)c3cc(NS(C)(=O)=O)ccc3N2)=C(O)c2ccccc21 (stereo not given) | 53.7% | 13 mL/min/kg | 5 h | 21 nM | 24 nM | AUC(0-inf) [6]: 3500 ng·h/mL; Cmax [7]: 460 ng/mL
5 | Cc1ccc(CNC2(CCC(C)(C)C)C(=O)C(C3=NS(=O)(=O)c4cc(NS(C)(=O)=O)ccc4N3)=C(O)c3ccccc32)cn1 (stereo not given) | 0% | 98.3 mL/min/kg | 0.5 h | 11 nM | 14 nM | 
6 | CC(C)(C)CCC1(NCc2ccc(-c3ccccc3)cc2)C(=O)C(C2=NS(=O)(=O)c3cc(NS(C)(=O)=O)ccc3N2)=C(O)c2ccccc21 (stereo not given) |  |  |  |  | 27 nM | 
7 | CONC1(CCC(C)C)C(=O)C(C2=NS(=O)(=O)c3cc(NS(C)(=O)=O)ccc3N2)=C(O)c2ccccc21 (stereo not given) |  |  |  | 16 nM | 10 nM | 
8 | COc1cccc(CNC2(CCC(C)(C)C)C(=O)C(C3=NS(=O)(=O)c4cc(NS(C)(=O)=O)ccc4N3)=C(O)c3ccccc32)c1 (stereo not given) |  |  |  | 20 nM | 13 nM | 
9 | COc1cccc(CNC2(CCC(C)C)C(=O)C(C3=NS(=O)(=O)c4cc(NS(C)(=O)=O)ccc4N3)=C(O)c3ccccc32)c1 (stereo not given) |  |  |  | 38 nM | 14 nM | 
10 | Cc1cc(C)c(CNC2(CCC(C)(C)C)C(=O)C(C3=NS(=O)(=O)c4cc(NS(C)(=O)=O)ccc4N3)=C(O)c3ccccc32)c(C)c1 (stereo not given) |  |  |  | 60 nM | 33 nM | 
11 | CC(C)(C)CCC1(NCc2ccc3ccccc3c2)C(=O)C(C2=NS(=O)(=O)c3cc(NS(C)(=O)=O)ccc3N2)=C(O)c2ccccc21 (stereo not given) | 28.1% | 23.3 mL/min/kg | 2.2 h | 16 nM | 23 nM | AUC(0-inf) [6]: 1020 ng·h/mL; Cmax [7]: 180 ng/mL

The next lines start with results.

Row | bioavailability [1] | clearance [2] | half-life [3] | EC50 (Hepatitis C virus [4]) | IC50 [5] | SMILES | further results
12 |  |  |  | 15 nM | 5 nM | Cc1cc(CNC2(CCC(C)(C)C)C(=O)C(C3=NS(=O)(=O)c4cc(NS(C)(=O)=O)ccc4N3)=C(O)c3ccccc32)n(C)n1 (stereo not given) | 
13 |  |  |  | 17 nM | 13 nM | CC(C)(C)CCC1(NCc2ccc(C#N)cc2)C(=O)C(C2=NS(=O)(=O)c3cc(NS(C)(=O)=O)ccc3N2)=C(O)c2ccccc21 (stereo not given) | 
14 | 48% | 25 mL/min/kg | 3.2 h | 6 nM | 15 nM | COc1ccccc1CNC1(CCC(C)(C)C)C(=O)C(C2=NS(=O)(=O)c3cc(NS(C)(=O)=O)ccc3N2)=C(O)c2ccccc21 (stereo not given) | AUC(0-inf) [6]: 1600 ng·h/mL; Cmax [7]: 400 ng/mL
15 |  |  |  | 35 nM | 33 nM | CC(C)(C)CCC1(NCc2ccccc2C(F)(F)F)C(=O)C(C2=NS(=O)(=O)c3cc(NS(C)(=O)=O)ccc3N2)=C(O)c2ccccc21 (stereo not given) | 
16 | 0% | 71.7 mL/min/kg | 0.2 h | 56 nM | 7 nM | CC(C)CC[C@@]1(NS(C)(=O)=O)C(=O)C(C2=NS(=O)(=O)c3cc(NS(C)(=O)=O)ccc3N2)=C(O)c2ccccc21 | 
17 |  |  |  | 15 nM | 10 nM | CC(C)(C)CCC1(NCc2cccnc2)C(=O)C(C2=NS(=O)(=O)c3cc(NS(C)(=O)=O)ccc3N2)=C(O)c2ccccc21 (stereo not given) | 
18 |  |  |  | 13 nM | 19 nM | CC(C)(C)CCC1(NCc2csc3ccccc23)C(=O)C(C2=NS(=O)(=O)c3cc(NS(C)(=O)=O)ccc3N2)=C(O)c2ccccc21 (stereo not given) | 
